Data taken from ChEMBL document CHEMBL2010781, “2-Amidino analogs of glycine-amiloride conjugates: inhibitors of urokinase-type plasminogen activator” (Bioorg Med Chem Lett, 2012).
Active and inactive are the calls of the source. The rule behind the calls is not given here.

Legend:
U-87MG ATCC = experiment: Cytotoxicity against human U87 cells by lactate dehydrogenase assay; format: functional, cell-based
In short: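 Cytotoxicity was read as release of cytosolic LDH from dying cells, following the kit manufacturer's protocol.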

[1] = Inhibition of trypsin using tosyl-Gly-Pro-Lys-pNA as substrate by spectrophotometry
Plasminogen = Plasminogen (Homo sapiens, UniProt P00747); experiment: Inhibition of plasmin using tosyl-Gly-Pro-Lys-pNA as substrate by spectrophotometry
[2] = biological target: Urokinase-type plasminogen activator (Homo sapiens, UniProt P00749); experiment: Inhibition of urokinase-type plasminogen activator using Glt-Gly-Arg-AMC as substrate by spectrofluorometry
[3] = biological target: Tissue-type plasminogen activator (Homo sapiens, UniProt P00750); experiment: Inhibition of tPA using CH3SO2-D-HHT-Gly-Arg-pNA as substrate by spectrophotometry
[4] = Cytotoxicity against human U87 cells at 250 uM after 72 hrs by lactate dehydrogenase assay; format: functional, U-87MG ATCC
In short: (§1)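 Cell death was scored as cytosolic LDH released into the medium, using the kit manufacturer's LDH protocol.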

[5] = Cytotoxicity against human U87 cells at 250 uM after 24 hrs by lactate dehydrogenase assay; format: functional, U-87MG ATCC
In short: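 Human U87 glioma cells seeded at ten thousand per well and exposed to drug for 24–48 h at 37°C under 5% CO2. Cell death was read as cytosolic lactate dehydrogenase released from dying cells, assayed following the kit manufacturer's protocol.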

[6] = Cytotoxicity against human U87 cells at 100 uM after 72 hrs by lactate dehydrogenase assay; format: functional, U-87MG ATCC; settings: in the assay text read “24 hrs” for “72 hrs”; in short: as §1

Sequence of Tissue-type plasminogen activator (P00750 whole entry): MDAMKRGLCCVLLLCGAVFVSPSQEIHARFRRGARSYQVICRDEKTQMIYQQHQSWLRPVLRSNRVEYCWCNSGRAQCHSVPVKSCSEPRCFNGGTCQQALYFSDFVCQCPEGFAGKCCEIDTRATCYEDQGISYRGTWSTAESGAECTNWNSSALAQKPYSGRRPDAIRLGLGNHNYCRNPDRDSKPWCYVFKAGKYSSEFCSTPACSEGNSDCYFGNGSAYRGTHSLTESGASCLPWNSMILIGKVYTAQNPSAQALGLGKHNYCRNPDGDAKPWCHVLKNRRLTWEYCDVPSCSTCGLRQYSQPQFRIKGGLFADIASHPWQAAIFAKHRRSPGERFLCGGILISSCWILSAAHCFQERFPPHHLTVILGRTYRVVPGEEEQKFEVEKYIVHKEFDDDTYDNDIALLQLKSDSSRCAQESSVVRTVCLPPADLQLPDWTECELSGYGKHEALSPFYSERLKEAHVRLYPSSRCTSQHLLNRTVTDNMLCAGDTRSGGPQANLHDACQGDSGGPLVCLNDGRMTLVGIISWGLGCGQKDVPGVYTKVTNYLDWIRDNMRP
Sequence of Plasminogen (P00747 97-580 limits assumed): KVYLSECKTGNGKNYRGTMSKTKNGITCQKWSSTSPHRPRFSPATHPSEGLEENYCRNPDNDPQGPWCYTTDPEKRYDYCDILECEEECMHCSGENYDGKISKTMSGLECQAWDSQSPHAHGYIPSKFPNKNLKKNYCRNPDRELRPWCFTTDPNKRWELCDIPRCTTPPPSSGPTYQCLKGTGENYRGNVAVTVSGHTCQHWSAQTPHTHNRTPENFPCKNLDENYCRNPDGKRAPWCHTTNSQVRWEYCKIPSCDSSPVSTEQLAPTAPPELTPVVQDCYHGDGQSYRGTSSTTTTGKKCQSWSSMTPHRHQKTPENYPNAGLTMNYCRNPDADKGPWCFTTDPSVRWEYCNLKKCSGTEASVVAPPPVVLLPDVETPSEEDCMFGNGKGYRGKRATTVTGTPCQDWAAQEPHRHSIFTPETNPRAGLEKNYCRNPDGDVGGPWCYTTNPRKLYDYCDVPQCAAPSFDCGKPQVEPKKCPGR
Sequence of Plasminogen (P00747 581-810 limits assumed): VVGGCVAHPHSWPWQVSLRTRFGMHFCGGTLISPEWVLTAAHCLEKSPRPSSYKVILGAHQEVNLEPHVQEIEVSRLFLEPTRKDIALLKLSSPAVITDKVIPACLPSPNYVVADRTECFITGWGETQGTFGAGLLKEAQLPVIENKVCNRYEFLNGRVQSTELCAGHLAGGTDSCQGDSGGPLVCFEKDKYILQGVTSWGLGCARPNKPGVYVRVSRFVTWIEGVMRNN

| Structure (SMILES) | Activity (U-87MG ATCC) | IC50 [1] | IC50 (Plasminogen) | IC50 [2] | IC50 [3] | Activity [4] | Activity [5] | Activity [6] |
| --- | --- | --- | --- | --- | --- | --- | --- | --- |
| N/C(=N\O)c1nc(Cl)c(NCC(=O)OCc2ccccc2)nc1N | inactive | > 250 µM | – | – | – | – | – | – |
| N=C(NO)c1nc(Cl)c(NCC(=O)OCc2ccccc2)nc1N | – | – | > 250 µM | 74 µM | 200 µM | – | – | – |
| N=C(NO)c1ncc(NCC(=O)O)nc1N | – | – | – | 279 µM | > 250 µM | – | – | – |
| NC(N)=NC(=O)c1ncc(NCC(=O)O)nc1N | inactive | > 250 µM | > 250 µM | 47 µM | > 250 µM | – | – | – |
| N=C(N)c1nc(Cl)c(NCC(=O)OCc2ccccc2)nc1N | – | > 250 µM | > 250 µM | 4 µM | 200 µM | 50% | – | – |
| N=C(NO)c1nc(Cl)c(NCC(=O)O)nc1N | – | – | > 250 µM | 231 µM | > 250 µM | – | – | – |
| N=C(N)NC(=O)c1nc(Cl)c(N)nc1N [AMILORIDE] | – | > 250 µM | > 250 µM | – | 220 µM | – | 50% | – |
| N=C(N)c1nc(Cl)c(NCC(=O)O)nc1N | inactive | > 250 µM | – | 237 µM | > 250 µM | – | – | – |
| N=C(N)c1ncc(NCC(=O)O)nc1N | inactive | > 250 µM | > 250 µM | 212 µM | > 250 µM | – | – | – |
| N/C(=N\O)c1nc(Cl)c(NCC(=O)O)nc1N | inactive | > 250 µM | – | – | – | – | – | – |
| NC(=O)c1nc(Cl)c(NCC(=O)OCc2ccccc2)nc1N | – | > 250 µM | – | 69 µM | > 250 µM | – | – | – |
| NC(N)=NC(=O)c1nc(Cl)c(NCC(=O)OCc2ccccc2)nc1N | – | > 250 µM | > 250 µM | 3 µM | > 190 µM | – | – | 50% |
| N/C(=N\O)c1ncc(NCC(=O)O)nc1N | inactive | > 250 µM | – | – | – | – | – | – |
| N=C(N)NC(=O)c1nc(Cl)c(NCC(=O)O)nc1N | inactive | > 250 µM | > 250 µM | 17 µM | > 250 µM | – | – | – |
